# S1P1 ag-PAM – S1P1 agonists and agonism potentiators, primary screen, cell-based, primary and confirmation screens, CRE-bla reporter. activation, % at 9.5 µM. S1P1 CRE-bla cells, forskolin, beta-lactamase FRET, potentiator mode; S1P1 agonist co-added at EC20, 2 nM; 100% = saturating reference agonist, 0% = basal. Sphingosine 1-phosphate receptor 1 (Homo sapiens), P21453. 56,000 tested, 0.57% active;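 active = activation above a cutoff set at the mean activation of all tested compounds plus 3 SD, cut at about 54% in these data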;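 note: forskolin at 4 µM as EC80 and the EC20 agonist is SEW2871; 100% = SEW2871 at its EC100 plus forskolin at EC80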
# S1P3 ag – human S1P3 receptor agonists, primary screen, cell-based, primary and confirmation, NFAT-BLA reporter; S1P3 NFAT-BLA reporter cells, agonism, FRET ratio; relative to 1 µM S1P, basal subtracted; activation, % at 4.5 µM; 60,000 tested, 0.1% active; AID 373, 2006;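 active = activation above the screen-wide mean plus 3 SD, cut at about 4.5% in these data, passing the limit was not always enough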
#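 Measure – % activation relative to 1 µM S1P (100%), per plate · System – stable CHO line with human S1P3, Gα16, NFAT-BLA reporter · Timing – cells plated overnight, compound 4 h 37 °C, substrate 2 h RT · Technique – fluorescent BLA substrate, ex 405 nm, em 460/535 nm ratio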
# M1 antagonist – antagonists of rat M1 muscarinic receptor; Muscarinic acetylcholine receptor M1 (Rattus norvegicus), P08482; CHO-M1 cells, Fluo-4 calcium, ACh EC80 antagonist mode; hits give low values; B-score at 10 µM; 64,000 tested, 3.4% active;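 active = calcium fluorescence response, raw or row-and-column corrected B-score, differing from the plate sample mean either way at a set confidence level, mostly lower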
# Target sequence (P08482 whole entry, looked up): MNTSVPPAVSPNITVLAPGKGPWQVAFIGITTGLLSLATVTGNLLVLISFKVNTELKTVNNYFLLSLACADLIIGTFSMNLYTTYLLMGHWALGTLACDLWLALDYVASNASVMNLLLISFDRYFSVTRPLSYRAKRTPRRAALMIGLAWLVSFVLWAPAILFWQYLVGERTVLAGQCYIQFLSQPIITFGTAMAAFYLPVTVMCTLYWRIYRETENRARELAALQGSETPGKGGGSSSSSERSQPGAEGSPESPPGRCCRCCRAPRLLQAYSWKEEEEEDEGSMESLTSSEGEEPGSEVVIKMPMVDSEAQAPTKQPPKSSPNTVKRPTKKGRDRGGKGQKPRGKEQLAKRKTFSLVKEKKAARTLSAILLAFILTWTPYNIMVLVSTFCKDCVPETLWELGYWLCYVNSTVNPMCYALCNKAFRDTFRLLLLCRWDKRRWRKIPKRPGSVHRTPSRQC
# RORA act – activators of orphan receptor RORA, primary screen, cell-based, luminescence; Nuclear receptor ROR-alpha (Homo sapiens), P35398; CHO-K1 Gal4-RORA LBD luciferase reporter; percent increase over mock-subtracted basal signal; activation, % at 10 µM; 65,000 tested, 1.5% active;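 active = activation above the mean of all tested compounds plus 3 SD, cut at about 49% in these data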;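 note: 0% = DMSO-treated RORA cells and 100% = added signal equal to DMSO minus mock-transfected cells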
# M1 ag – M1 muscarinic receptor agonists, primary screen, CHO-M1 cells, Fluo-4 calcium, agonist mode; Muscarinic acetylcholine receptor M1; AID 626, 2007; 64,000 tested, 3% active; Fluo-4 calcium fluorescence; hits give high values; B-score at 10 µM;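 active = fluorescence rise, raw or as B-score row- and column-corrected plate score, outside the 99.7% band of its plate's samples, either direction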
# SF-1 act – activators of human SF-1, primary screen, cell-based, CHO-K1, Gal4-SF-1 LBD, luciferase luminescence | activation, % at 10 µM | Steroidogenic factor 1 (Homo sapiens), Q13285 | 65,000 tested, 1.9% active | CHO-K1 Gal4-SF-1 LBD luciferase reporter; % increase over DMSO SF-1-specific signal;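 active = activation above the mean activation of all tested compounds plus 3 SD, cut at about 50% in these data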
#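 Material: Transient Gal4-SF-1 LBD reporter, CHO-K1 | Input: 4,000 cells/well | Dosing: One dose, 10 µM compound, 1% DMSO | Incubation: 20 h compound treatment, 37 °C | Detection: SteadyLite luciferase luminescence | Evaluation: Percent activation relative to DMSO median and mock-transfected background | Benchmarks: DMSO-treated SF-1-transfected cells as negative, DMSO-treated mock-transfected cells lacking SF-1 as background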
# M1 ag confirm – rat M1 muscarinic receptor agonists, confirmation, CHO-M1 cells, Fluo-4 calcium, duplicate retest. Fluo-4 calcium fluorescence, agonist mode; actives lie on both sides. 1,700 tested, 19% active. shares compounds with M1 ag. fluorescence change (max-min) at 10 µM;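 active = fluorescence change differs from the solvent-only DMSO control mean at a set confidence level in both duplicate runs; inconclusive = differs from solvent-only control mean in just one of two runs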;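 note: an EC20 dose of acetylcholine follows compound addition during the same imaging run; raw fluorescence intensity difference in instrument units with no normalization to controls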
# M4 agonist ctr – agonist activity at rat M4 receptor, confirmation, counter-screen for M1 allosteric modulator project, cell-based, agonist mode | 1,700 tested, 9% active | fluorescence change (max-min) at 10 µM | CHO M4/Gqi5 cells, Fluo-4 calcium fluorescence; actives lie on both sides | shares compounds with M1 ag;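 active = fluorescence change differing from the plate's solvent-only control wells at 99.7% confidence in both duplicates, whether higher or lower; inconclusive = differs from solvent controls in only one of two duplicates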
# * marks the source's active call; other numbers are inactive results; u = inconclusive; x = no result given. This is a sample that favours compounds with a hit; in the whole collection about 8.8% have one here.
SMILES,S1P1 ag-PAM,S1P3 ag,M1 antagonist,RORA act,M1 ag,SF-1 act,M1 ag confirm,M4 agonist ctr
c1ccc2c(c1)CCN(c1ncnc3c1[nH]c1ccccc13)C2,113*,-8,-3.4*,-89,5.6*,-86,10,-25
COc1ccc(Cc2nnc3n2N=C(c2cc4ccccc4o2)CS3)cc1OC,-2,-1,0.16,-14,2.7,-7,x,x
COc1cc(-c2nc3cnccn3c2Nc2ccccc2)ccc1O,-18,0,-1.7,9,5.5*,13,-28,-26
O=C(c1cc(-c2ccccc2)nc2ccccc12)N1CCN(c2ccccn2)CC1,x,-1,-1.2,1,4.1*,6,-16,-41
CCOC(=O)c1cnn(CCOC(=O)Cc2cccs2)c1NC(=O)Cc1cccs1,-7,0,0.0027,-12,0.75,-20,x,x
COc1ccc(CNC(=O)Cc2nn(C)c(=O)c3ccccc23)cc1,x,x,-0.48,-42,11*,-42,8.4,3.6
Cc1ccccc1N1OC2C(=O)N(c3ccc(F)cc3)C(=O)C2C1c1ccccn1 (stereo not given),-3,0,-0.12,15,13*,11,-6.3,-15
Cc1ccc(C2C(C#N)=C(N)Oc3nc(-c4ccccc4)[nH]c32)o1 (stereo not given),-3,-1,-0.14,-10,3.5*,3,-24*,-35
CCOC(=O)c1c(C)oc2c1c(C=NCc1ccccn1)c(O)c1ccccc12,-10,0,-0.95,4,7.1*,-22,28,-18
CCn1nc(-c2ccccc2)c2nc3ccccc3nc21,29,0,-0.93,-14,24*,-16,24,11
Nc1c(C(=O)Nc2ccccc2)sc2nc(-c3ccco3)ccc12,50,-1,-0.56,21,2.8*,23,u,-57
O=C(Cn1nc(C(F)(F)F)c2c1CCCC2)Nc1ccc2c(c1)OCO2,34,-1,0.36,-16,-0.015,-16,x,x
COc1ccc(NC(=O)C2CCCN(S(=O)(=O)c3cccc4cccnc34)C2)c(OC)c1 (stereo not given),-6,0,-0.22,8,3.1*,-11,-32*,u
CN(C)c1ccc(/C=C/c2ccncc2)cc1,-2,0,-0.014,73*,10*,20,111*,150*
N=c1nc(N2CCCCC2)cc(N)n1O,4,-2,-0.32,-13,10*,-6,-4.4,-26
O=C(CSc1nnc(-c2cccs2)o1)N1CCOCC1,-9,1,0.075,1,0.021,5,x,x
O=C(NCC1CCCO1)c1ccc(C(=O)NCC2CCCO2)cc1 (stereo not given),-17,-1,0.039,13,0.17,-6,x,x
CN(c1ccccc1C(N)=O)S(=O)(=O)c1ccccc1,x,0,-0.018,-13,-0.1,1,x,x
COC(=O)C(C)n1cnc2c(nnn2-c2ccc(OC)cc2)c1=O (stereo not given),10,1,0.62,-3,-0.3,-9,x,x
COc1cccc(N2CCN(c3c4c(nc5ncnn35)CCC4)CC2)c1,x,x,0.16,-6,6.7*,-15,-1.9,-45
CCCc1nnc(NC(=O)CCC(=O)N2CCN(CCOc3ccc(C)cc3)CC2)s1,4,-1,-1.6,-11,20*,-12,-7.2,-35
CCOC(=O)N1CCN(C2=Nc3cccc4cccc2c34)CC1,1,0,-11*,7,8.5*,-6,107*,u
COCc1cc(=O)[nH]c(Nc2nc(C)c3ccc(C)cc3n2)n1,-12,0,-0.39,-4,1.1,-5,x,x
Clc1ccc(CCNc2ncnc3nc[nH]c23)cc1,85*,-2,-2.6*,-16,15*,-19,u,u
COc1ccc(N2C(=O)CC(Sc3nc(C)c4c(n3)CCCC4)C2=O)cc1 (stereo not given),-10,-1,0.24,41,2.2*,23,-6,-13
SMILES,S1P1 ag-PAM,S1P3 ag,M1 antagonist,RORA act,M1 ag,SF-1 act,M1 ag confirm,M4 agonist ctr
CCCOC1CCCN(C(=O)c2cc(Cl)c(Cl)cc2C(=O)O)C1 (stereo not given),5,0,-3.4*,6,37*,-18,329*,-24
c1ccc(-c2noc(-c3cccnc3)n2)cc1,x,x,-0.025,x,-0.46,x,x,x
Cc1ccc(NC(=O)CS(=O)CC(=O)Nc2ccc3c(c2)OCO3)cc1Cl (stereo not given),-2,-1,0.88,-10,-0.0034,2,x,x
Cc1ccccc1-n1c(C)nc2ccccc21,x,0,-0.34,2,0.029,-23,x,x
CCOC(=O)N1CCN(C(=O)c2cnn3c(C)c(Cc4ccc(C)cc4)c(C)nc23)CC1,x,x,0.27,-8,-0.37,-2,x,x
Cc1ccc(OCC(O)CN2C(=O)NC(C)(C)C2=O)cc1C (stereo not given),-16,1,-0.031,-4,-0.061,2,x,x
COC(=O)Nc1ccc(S(=O)(=O)N2CCCCCC2)cc1,-19,-1,0.047,-3,-0.018,3,x,x
CCOC(=O)C1CCCN(C(=O)c2cc(=O)c3ccccc3o2)C1 (stereo not given),-1,-1,0.55,10,0.54,3,x,x
Cc1ccc(Cl)cc1N1CCN(C(=O)C2CCN(S(=O)(=O)c3cccnc3)CC2)CC1,x,x,-0.25,-13,0.91,-30,x,x
CCN=c1sc(C(=O)NCCc2ccccc2)cc(=O)n1CC,59,0,-2.9*,6,12*,-11,-7.2,-15
